# Test results from ChEMBL document CHEMBL4257441, “Protection effect of intracellular melanin from Lachnum YM156 and Haikunshenxi capsule combination on adenine-induced chronic renal failure in mice” (Medchemcomm, 2017).
# Experiments:
# [1] = Cytotoxicity against human HepG2 cells assessed as cell viability at 1 to 300 ug/ml after 24 hrs by MTT assay relative to control; type: cell-based; details: read-out: Activity
# How it was run: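 HepG2 cells exposed to the melanin were read by MTT absorbance. Viability (% of control) is calculated as treated-well absorbance ×100 / control-well absorbance.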
# [2] = test system: Mus musculus; test: Protective effect against adenine-induced chronic renal failure in Kunming mouse assessed as kidney index at 200 mg/kg, ig qd administered for 4 successive weeks measured 24 hrs post last dose (reference value: 1.94 +/- 0.03 mg/g); type: functional
# How it was run: (§1)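 Male Kunming mice (20 ± 5 g) were housed on a 12 h light/dark cycle at 18–20 °C. Chronic renal failure was induced by long-term dietary adenine. The melanin was given orally at 100 or 200 mg kg–1, alone or with Haikunshenxi capsule as positive drug, with ten mice per group. Weight growth rate (%) and kidney index (mg g–1) were recorded.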
# [3] = test system: Mus musculus; test: Protective effect against adenine-induced chronic renal failure in Kunming mouse assessed as nephridial iNOS levels at 200 mg/kg, ig qd administered for 4 successive weeks with haikunshenxi capsule (reference value: 1.98 +/- 0.12 U/mg); type: functional
# [4] = test system: Mus musculus; test: Protective effect against adenine-induced chronic renal failure in ig dosed Kunming mouse assessed as increase in nephridial CAT levels administered as qd for 4 successive weeks by visible spectrometry method; type: functional, organism-based
# How it was run: (§2)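 Male Kunming mice (20 ± 5 g) given dietary adenine to induce CRF, then dosed orally at 100 or 200 mg kg–1, with or without Haikunshenxi capsule; n = 10 per group. Kidney homogenate assayed for SOD and CAT (U mg–1 protein), GSH-Px (U L–1), GSH (mg g–1 protein) and MDA (nmol mL–1).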
# [5] = test system: Mus musculus; test: Protective effect against adenine-induced chronic renal failure in ig dosed Kunming mouse assessed as increase in albumin levels in serum administered as qd for 4 successive weeks with haikunshenxi capsule by bromocresol green colorimetric method; type: functional, organism-based
# How it was run: (§3)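 Adenine-fed CRF model in male Kunming mice (20 ± 5 g) housed at 18–20 °C on a 12 h light/dark cycle. Oral dosing at 100 or 200 mg kg–1, with or without Haikunshenxi capsule; ten mice per group. Serum creatinine, BUN, total protein and albumin measured, each group compared with the model group.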
# [6] = test system: Mus musculus; test: Protective effect against adenine-induced chronic renal failure in Kunming mouse assessed as nephridial SOD levels at 200 mg/kg, ig qd administered for 4 successive weeks with haikunshenxi capsule by hydroxylamine method (reference value: 30.45 +/- 1.12 U/mg); type: functional
# [7] = test system: Mus musculus; test: Protective effect against adenine-induced chronic renal failure in Kunming mouse assessed as nephridial CAT levels at 200 mg/kg, ig qd administered for 4 successive weeks with haikunshenxi capsule by visible spectrometry method (reference value: 44.13 +/- 1.25 U/mg); type: functional
# [8] = test system: Mus musculus; test: Protective effect against adenine-induced chronic renal failure in Kunming mouse assessed as nephridial MDA levels at 100 mg/kg, ig qd administered for 4 successive weeks with haikunshenxi capsule by thiobarbituric acid method (reference value: 5.05 +/- 0.15 nmol/ml); type: functional
# [9] = test system: Mus musculus; test: Protective effect against adenine-induced chronic renal failure in Kunming mouse assessed as nephridial IL-6 levels at 100 mg/kg, ig qd administered for 4 successive weeks with haikunshenxi capsule (reference value: 20.85 +/- 0.11 pg/ml); type: functional
# [10] = test system: Mus musculus; test: Protective effect against adenine-induced chronic renal failure in ig dosed Kunming mouse assessed as increase in total protein levels in serum administered as qd for 4 successive weeks by coomassie brilliant blue method; type: functional, organism-based; how it was run: as §3
# [11] = test system: Mus musculus; test: Protective effect against adenine-induced chronic renal failure in Kunming mouse assessed as kidney index at 200 mg/kg, ig qd administered for 4 successive weeks with haikunshenxi capsule measured 24 hrs post last dose (reference value: 1.94 +/- 0.03 mg/g); type: functional; how it was run: as §1
# [12] = test system: Mus musculus; test: Protective effect against adenine-induced chronic renal failure in ig dosed Kunming mouse assessed as decrease in nephridial MDA levels administered as qd for 4 successive weeks with haikunshenxi capsule by thiobarbituric acid method; type: functional, organism-based; how it was run: as §2
# [13] = test system: Mus musculus; test: Protective effect against adenine-induced chronic renal failure in Kunming mouse assessed as nephridial TNF-alpha levels at 200 mg/kg, ig qd administered for 4 successive weeks with haikunshenxi capsule (reference value: 250.15 +/- 8.10 pg/ml); type: functional
# [14] = test system: Mus musculus; test: Protective effect against adenine-induced chronic renal failure in ig dosed Kunming mouse assessed as increase in nephridial SOD levels administered as qd for 4 successive weeks with haikunshenxi capsule by hydroxylamine method; type: functional, organism-based; how it was run: as §2
# [15] = test system: Mus musculus; test: Protective effect against adenine-induced chronic renal failure in ig dosed Kunming mouse assessed as increase in nephridial CAT levels administered as qd for 4 successive weeks with haikunshenxi capsule by visible spectrometry method; type: functional, organism-based; how it was run: as §2
# [16] = test system: Mus musculus; test: Protective effect against adenine-induced chronic renal failure in Kunming mouse assessed as nephridial iNOS levels at 200 mg/kg, ig qd administered for 4 successive weeks (reference value: 1.98 +/- 0.12 U/mg); type: functional
# [17] = test system: Mus musculus; test: Protective effect against adenine-induced chronic renal failure in ig dosed Kunming mouse assessed as decrease in nephridial IL-1beta levels administered as qd for 4 successive weeks with haikunshenxi capsule; type: functional, organism-based
# How it was run: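 CRF model made by chronic dietary adenine in male Kunming mice (20 ± 5 g); oral dosing at 100 or 200 mg kg–1, alone or with Haikunshenxi capsule; ten mice per group. Kidney tissue TNF-α, IL-1β and IL-6 measured as pg per mg protein, and iNOS activity as U mg–1 protein.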
# [18] = test system: Mus musculus; test: Protective effect against adenine-induced chronic renal failure in Kunming mouse assessed as nephridial IL-6 levels at 100 mg/kg, ig qd administered for 4 successive weeks (reference value: 20.85 +/- 0.11 pg/ml); type: functional
# [19] = test system: Mus musculus; test: Protective effect against adenine-induced chronic renal failure in Kunming mouse assessed as nephridial MDA levels at 200 mg/kg, ig qd administered for 4 successive weeks by thiobarbituric acid method (reference value: 5.05 +/- 0.15 nmol/ml); type: functional
# [20] = test system: Mus musculus; test: Protective effect against adenine-induced chronic renal failure in Kunming mouse assessed as nephridial CAT levels at 100 mg/kg, ig qd administered for 4 successive weeks by visible spectrometry method (reference value: 44.13 +/- 1.25 U/mg); type: functional
# [21] = test system: Mus musculus; test: Protective effect against adenine-induced chronic renal failure in Kunming mouse assessed as nephridial IL-1beta levels at 100 mg/kg, ig qd administered for 4 successive weeks with haikunshenxi capsule (reference value: 18.34 +/- 0.25 pg/ml); type: functional
# [22] = test system: Mus musculus; test: Protective effect against adenine-induced chronic renal failure in Kunming mouse assessed as kidney index at 100 mg/kg, ig qd administered for 4 successive weeks with haikunshenxi capsule measured 24 hrs post last dose (reference value: 1.94 +/- 0.03 mg/g); type: functional; how it was run: as §1
# [23] = test system: Mus musculus; test: Protective effect against adenine-induced chronic renal failure in Kunming mouse assessed as kidney index at 100 mg/kg, ig qd administered for 4 successive weeks measured 24 hrs post last dose (reference value: 1.94 +/- 0.03 mg/g); type: functional; how it was run: as §1
structure (smiles),measurement,setting,value
Cc1c(=O)c(=O)c2c3c[nH]c4c(C)c(=O)c(=O)c(c5c[nH]c1c52)c43,viability at 24 h,[1],100%
same,Activity,[2],1.35 mg/g
same,Activity,[3],0.68 U/mg
same,Activity,[4],Dose-dependent effect
same,Activity,[5],Dose-dependent effect
same,Activity,[6],48.58 U/mg
same,Activity,[7],76.47 U/mg
same,Activity,[8],3.05 nmol/mL
same,Activity,[9],12.07 pg/mL
same,Activity,[10],Dose-dependent effect
same,Activity,[11],1.13 mg/g
same,Activity,[12],Dose-dependent effect
same,Activity,[13],84.35 pg/mL
same,Activity,[14],Dose-dependent effect
same,Activity,[15],Dose-dependent effect
same,Activity,[16],1.64 U/mg
same,Activity,[17],Dose-dependent effect
same,Activity,[18],18.27 pg/mL
same,Activity,[19],3.74 nmol/mL
same,Activity,[20],60.53 U/mg
same,Activity,[21],14.51 pg/mL
same,Activity,[22],1.18 mg/g
same,Activity,[23],1.72 mg/g
